Measurements published in ChEMBL document CHEMBL1153060, “Part 1: Structure-Activity Relationship (SAR) investigations of fused pyrazoles as potent, selective and orally available inhibitors of p38alpha mitogen-activated protein kinase” (Bioorg Med Chem Lett, 2009).
Converted amounts (≈) assume the structure as drawn.

Columns and labels:
[1] = Clearance in Sprague-Dawley rat at 2 mg/kg, iv; assay type: ADME, organism-based; set-up: dose 2 mg/kg, route intravenous; conditions: in vivo
Method in brief: (§1)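 Male Sprague–Dawley rats given 2.0 mg/kg iv (in DMSO) or 2.0 mg/kg po. Values are the mean of three rats. Reported parameters are CL, Vdss, t1/2, AUC(0-inf) and oral F.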

[2] = biological target: Mitogen-activated protein kinase 14 (Homo sapiens, UniProt Q16539); test: Inhibition of human recombinant p38alpha assessed as phosphorylation of ATF2 by scintillation proximity assay
Mitogen-activated protein kinase 14, sequence (Q16539 whole entry): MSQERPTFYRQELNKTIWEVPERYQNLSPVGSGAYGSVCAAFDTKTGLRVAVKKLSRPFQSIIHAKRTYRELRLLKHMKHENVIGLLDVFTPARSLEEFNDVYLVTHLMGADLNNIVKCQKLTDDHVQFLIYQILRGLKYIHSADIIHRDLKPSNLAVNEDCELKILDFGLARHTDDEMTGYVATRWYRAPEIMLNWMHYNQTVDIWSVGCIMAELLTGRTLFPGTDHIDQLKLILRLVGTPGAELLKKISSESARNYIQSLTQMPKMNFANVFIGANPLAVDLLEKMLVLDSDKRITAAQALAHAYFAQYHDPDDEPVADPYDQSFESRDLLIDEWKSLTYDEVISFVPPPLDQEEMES

[3] = tested on: THP-1; test: Inhibition of LPS-induced TNFalpha release in human THP1 cells after 3 hrs; assay type: functional, cell-based; conditions: THP-1, 3 h
Method in brief: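 THP1 cell line challenged with LPS, with TNFα secretion as read-out. IC50 is the mean of at least three independent dose–response curves, or of two where flagged.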

[4] = tested on: Blood; test: Inhibition of TNF-alpha-stimulated IL8 production in human whole blood incubated for 1 hr before TNFalpha challenge measured after 16 to 18 hrs; assay type: functional, tissue-based
Method in brief: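 Human whole blood diluted to 50% and stimulated with TNFα, with IL-8 secretion as read-out. IC50 is the mean of at least three independent dose–response curves, or of two where flagged.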

[5] = biological target: Mitogen-activated protein kinase 11 (Homo sapiens, UniProt Q15759); test: Inhibition of p38beta
Mitogen-activated protein kinase 11, sequence (Q15759 whole entry): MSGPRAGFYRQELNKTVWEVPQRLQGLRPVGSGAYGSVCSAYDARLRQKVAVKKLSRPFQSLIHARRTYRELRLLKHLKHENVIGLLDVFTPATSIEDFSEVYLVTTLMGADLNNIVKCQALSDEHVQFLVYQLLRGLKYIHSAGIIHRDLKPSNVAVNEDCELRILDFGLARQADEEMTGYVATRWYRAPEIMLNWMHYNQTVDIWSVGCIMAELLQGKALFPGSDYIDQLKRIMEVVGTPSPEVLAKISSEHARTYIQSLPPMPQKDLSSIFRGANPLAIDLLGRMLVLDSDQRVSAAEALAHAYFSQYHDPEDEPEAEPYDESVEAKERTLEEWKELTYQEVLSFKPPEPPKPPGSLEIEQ

[6] = biological target: T1, Mitogen-activated protein kinase 12 (Homo sapiens, UniProt P53778); test: Inhibition of p38-gamma
T1 sequence (P53778 whole entry): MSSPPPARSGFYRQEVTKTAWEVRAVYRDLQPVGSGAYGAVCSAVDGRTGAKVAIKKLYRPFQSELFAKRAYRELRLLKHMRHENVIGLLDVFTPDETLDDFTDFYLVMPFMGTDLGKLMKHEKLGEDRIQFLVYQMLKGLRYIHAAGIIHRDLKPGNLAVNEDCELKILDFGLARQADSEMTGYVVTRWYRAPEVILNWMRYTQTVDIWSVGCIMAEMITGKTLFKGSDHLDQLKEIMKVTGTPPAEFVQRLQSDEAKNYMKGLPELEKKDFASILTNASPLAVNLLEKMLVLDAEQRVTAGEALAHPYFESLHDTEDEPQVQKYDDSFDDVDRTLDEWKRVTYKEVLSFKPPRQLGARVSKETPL

[7] = biological target: T2, Mitogen-activated protein kinase 13 (Homo sapiens, UniProt O15264); test: Inhibition of p38delta
T2 sequence (O15264 whole entry): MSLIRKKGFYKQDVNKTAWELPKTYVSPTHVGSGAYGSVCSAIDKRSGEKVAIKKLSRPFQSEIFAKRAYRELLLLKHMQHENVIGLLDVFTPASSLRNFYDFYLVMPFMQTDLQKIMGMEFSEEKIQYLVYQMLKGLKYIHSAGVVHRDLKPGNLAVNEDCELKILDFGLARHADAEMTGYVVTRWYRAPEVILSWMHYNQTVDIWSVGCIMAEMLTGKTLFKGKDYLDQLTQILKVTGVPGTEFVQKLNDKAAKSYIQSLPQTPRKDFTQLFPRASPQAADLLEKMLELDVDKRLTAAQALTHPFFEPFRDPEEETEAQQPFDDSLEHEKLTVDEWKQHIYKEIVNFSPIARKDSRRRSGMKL

[8] = biological target: Mitogen-activated protein kinase 8 (Homo sapiens, UniProt P45983); test: Inhibition of JNK1
Mitogen-activated protein kinase 8, sequence (P45983 whole entry): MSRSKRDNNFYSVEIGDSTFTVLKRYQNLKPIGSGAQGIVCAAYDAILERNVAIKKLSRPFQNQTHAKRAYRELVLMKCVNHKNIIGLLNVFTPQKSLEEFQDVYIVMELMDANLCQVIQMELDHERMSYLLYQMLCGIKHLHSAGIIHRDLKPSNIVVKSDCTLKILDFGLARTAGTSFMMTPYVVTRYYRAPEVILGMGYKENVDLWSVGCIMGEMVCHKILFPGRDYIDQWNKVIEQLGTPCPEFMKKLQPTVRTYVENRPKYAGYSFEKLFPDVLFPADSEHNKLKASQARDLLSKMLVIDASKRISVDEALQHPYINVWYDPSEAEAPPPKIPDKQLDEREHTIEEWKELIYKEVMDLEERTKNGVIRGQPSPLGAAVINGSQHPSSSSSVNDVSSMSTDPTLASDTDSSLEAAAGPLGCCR

[9] = biological target: Mitogen-activated protein kinase 9 (Homo sapiens, UniProt P45984); test: Inhibition of JNK2
Mitogen-activated protein kinase 9, sequence (P45984 whole entry): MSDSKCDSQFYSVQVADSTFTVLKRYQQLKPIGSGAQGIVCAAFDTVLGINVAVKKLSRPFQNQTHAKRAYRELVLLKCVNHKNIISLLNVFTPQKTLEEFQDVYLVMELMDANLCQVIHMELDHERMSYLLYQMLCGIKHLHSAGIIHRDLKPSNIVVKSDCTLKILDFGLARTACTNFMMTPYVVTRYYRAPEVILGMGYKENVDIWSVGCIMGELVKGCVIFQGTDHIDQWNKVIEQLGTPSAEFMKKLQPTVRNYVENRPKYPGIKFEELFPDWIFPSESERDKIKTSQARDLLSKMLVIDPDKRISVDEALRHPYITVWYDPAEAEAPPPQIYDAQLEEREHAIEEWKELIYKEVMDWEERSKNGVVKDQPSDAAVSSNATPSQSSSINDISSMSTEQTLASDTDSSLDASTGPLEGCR

[10] = biological target: Mitogen-activated protein kinase 10 (Homo sapiens, UniProt P53779); test: Inhibition of JNK3
Mitogen-activated protein kinase 10, sequence (P53779 whole entry): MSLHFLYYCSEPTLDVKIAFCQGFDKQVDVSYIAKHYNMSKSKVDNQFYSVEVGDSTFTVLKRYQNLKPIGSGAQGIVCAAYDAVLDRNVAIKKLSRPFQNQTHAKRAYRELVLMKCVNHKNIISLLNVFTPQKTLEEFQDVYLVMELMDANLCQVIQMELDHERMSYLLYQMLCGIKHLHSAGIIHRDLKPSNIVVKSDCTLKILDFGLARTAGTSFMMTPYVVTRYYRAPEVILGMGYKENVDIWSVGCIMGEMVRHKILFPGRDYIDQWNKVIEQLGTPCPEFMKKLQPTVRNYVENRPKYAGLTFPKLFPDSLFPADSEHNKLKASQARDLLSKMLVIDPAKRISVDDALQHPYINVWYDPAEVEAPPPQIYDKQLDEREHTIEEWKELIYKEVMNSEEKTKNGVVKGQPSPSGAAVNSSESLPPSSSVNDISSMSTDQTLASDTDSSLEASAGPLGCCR

[11] = biological target: Cytochrome P450 3A4 (Homo sapiens, UniProt P08684); test: Inhibition of CYP3A4; assay type: ADME
Cytochrome P450 3A4, sequence (P08684 whole entry): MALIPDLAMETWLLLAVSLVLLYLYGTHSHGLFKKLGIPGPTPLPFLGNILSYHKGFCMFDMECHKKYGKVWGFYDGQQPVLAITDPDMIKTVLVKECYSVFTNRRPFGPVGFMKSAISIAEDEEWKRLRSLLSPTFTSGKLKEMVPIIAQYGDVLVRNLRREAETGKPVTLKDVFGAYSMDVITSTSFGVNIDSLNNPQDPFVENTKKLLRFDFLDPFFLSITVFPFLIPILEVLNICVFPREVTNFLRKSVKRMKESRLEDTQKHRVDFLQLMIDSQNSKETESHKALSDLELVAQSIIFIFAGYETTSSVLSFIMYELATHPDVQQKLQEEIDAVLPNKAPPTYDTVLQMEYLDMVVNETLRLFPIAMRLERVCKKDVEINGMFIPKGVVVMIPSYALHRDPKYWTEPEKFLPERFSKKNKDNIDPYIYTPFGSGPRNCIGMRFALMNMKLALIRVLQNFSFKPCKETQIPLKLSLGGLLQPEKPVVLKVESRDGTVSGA

[12] = biological target: T3, Cytochrome P450 1A2 (Homo sapiens, UniProt P05177); test: Inhibition of CYP1A2; assay type: ADME
T3 sequence (P05177 whole entry): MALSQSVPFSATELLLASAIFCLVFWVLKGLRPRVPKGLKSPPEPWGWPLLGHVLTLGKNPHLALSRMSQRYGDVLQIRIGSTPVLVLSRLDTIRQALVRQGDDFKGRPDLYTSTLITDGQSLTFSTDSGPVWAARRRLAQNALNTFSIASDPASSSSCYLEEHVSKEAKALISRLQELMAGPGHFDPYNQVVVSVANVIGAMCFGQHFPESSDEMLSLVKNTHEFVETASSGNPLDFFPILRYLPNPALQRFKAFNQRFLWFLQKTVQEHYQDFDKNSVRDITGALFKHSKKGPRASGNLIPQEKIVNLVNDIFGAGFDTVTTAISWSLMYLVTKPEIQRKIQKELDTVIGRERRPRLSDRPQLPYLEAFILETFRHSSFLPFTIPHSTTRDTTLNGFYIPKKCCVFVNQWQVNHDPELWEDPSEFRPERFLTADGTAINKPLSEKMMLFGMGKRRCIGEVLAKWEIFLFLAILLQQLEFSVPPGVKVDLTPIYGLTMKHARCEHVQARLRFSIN

[13] = biological target: Cytochrome P450 2C9 (Homo sapiens, UniProt P11712); test: Inhibition of CYP2C9; assay type: ADME
Cytochrome P450 2C9, sequence (P11712 whole entry): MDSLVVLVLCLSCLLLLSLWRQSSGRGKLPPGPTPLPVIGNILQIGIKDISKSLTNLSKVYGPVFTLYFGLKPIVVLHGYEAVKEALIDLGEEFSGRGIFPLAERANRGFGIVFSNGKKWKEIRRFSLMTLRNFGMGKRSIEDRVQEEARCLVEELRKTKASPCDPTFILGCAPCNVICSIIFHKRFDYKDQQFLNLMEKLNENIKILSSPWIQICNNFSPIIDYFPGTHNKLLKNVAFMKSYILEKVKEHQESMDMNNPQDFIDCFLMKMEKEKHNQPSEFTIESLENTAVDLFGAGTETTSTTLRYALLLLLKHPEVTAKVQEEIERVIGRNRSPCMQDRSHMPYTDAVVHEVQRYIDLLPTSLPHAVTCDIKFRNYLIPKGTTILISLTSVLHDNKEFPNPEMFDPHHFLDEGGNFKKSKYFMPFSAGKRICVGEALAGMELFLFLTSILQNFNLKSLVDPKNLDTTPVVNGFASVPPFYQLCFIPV

[14] = biological target: Cytochrome P450 2C19 (Homo sapiens, UniProt P33261); test: Inhibition of CYP2C19; assay type: ADME
Cytochrome P450 2C19, sequence (P33261 whole entry): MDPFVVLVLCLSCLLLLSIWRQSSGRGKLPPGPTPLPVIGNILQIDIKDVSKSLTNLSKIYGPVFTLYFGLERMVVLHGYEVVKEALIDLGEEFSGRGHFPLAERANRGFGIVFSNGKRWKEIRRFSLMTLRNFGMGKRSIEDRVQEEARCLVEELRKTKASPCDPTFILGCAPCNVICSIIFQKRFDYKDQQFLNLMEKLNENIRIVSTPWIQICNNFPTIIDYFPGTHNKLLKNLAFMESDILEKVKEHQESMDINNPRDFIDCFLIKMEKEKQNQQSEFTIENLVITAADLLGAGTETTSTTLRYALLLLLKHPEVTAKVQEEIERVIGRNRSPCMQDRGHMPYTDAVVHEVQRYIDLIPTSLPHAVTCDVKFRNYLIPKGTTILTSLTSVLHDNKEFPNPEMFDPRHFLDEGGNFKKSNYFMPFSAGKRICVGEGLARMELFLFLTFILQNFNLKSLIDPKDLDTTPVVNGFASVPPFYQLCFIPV

[15] = biological target: Cytochrome P450 2D6 (Homo sapiens, UniProt P10635); test: Inhibition of CYP2D6; assay type: ADME
Cytochrome P450 2D6, sequence (P10635 whole entry): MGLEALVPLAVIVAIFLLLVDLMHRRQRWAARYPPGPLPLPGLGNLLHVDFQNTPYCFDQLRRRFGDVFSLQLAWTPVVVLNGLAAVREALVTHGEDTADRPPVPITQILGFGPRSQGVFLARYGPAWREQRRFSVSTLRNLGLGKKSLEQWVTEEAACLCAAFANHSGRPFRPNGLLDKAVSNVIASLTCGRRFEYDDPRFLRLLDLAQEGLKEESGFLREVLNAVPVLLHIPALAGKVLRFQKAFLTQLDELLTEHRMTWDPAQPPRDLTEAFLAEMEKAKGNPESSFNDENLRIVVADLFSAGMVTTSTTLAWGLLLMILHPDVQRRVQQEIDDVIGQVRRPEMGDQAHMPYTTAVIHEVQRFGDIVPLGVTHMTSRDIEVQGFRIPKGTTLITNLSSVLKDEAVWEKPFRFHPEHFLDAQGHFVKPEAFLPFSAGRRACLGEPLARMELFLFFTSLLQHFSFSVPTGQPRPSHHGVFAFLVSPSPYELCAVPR

[16] = Volume of distribution at steady state in Sprague-Dawley rat at 2 mg/kg, iv; assay type: ADME, organism-based; set-up: dose 2 mg/kg, route intravenous; conditions: in vivo, read-out: Vdss; method in brief: as §1
[17] = Half life in Sprague-Dawley rat at 2 mg/kg, iv; assay type: ADME, organism-based; set-up: dose 2 mg/kg, route intravenous; conditions: in vivo; method in brief: as §1
[18] = AUC (0 to infinity) in Sprague-Dawley rat at 2 mg/kg, po; assay type: ADME, organism-based; set-up: time infinity, dose 2 mg/kg, route oral; conditions: plasma; method in brief: as §1
[19] = Oral bioavailability in Sprague-Dawley rat at 2 mg/kg; assay type: ADME, organism-based; conditions: in vivo; method in brief: as §1
[20] = species: Rattus norvegicus; test: Plasma concentration in Lewis rat at ED50; assay type: ADME, organism-based; conditions: in vivo
[21] = Ratio of drug level in brain to plasma in Lewis rat; assay type: ADME; conditions: read-out: BPR
[22] = Solubility in 0.01N HCl; assay type: physicochemical
[23] = Solubility in phosphate buffered saline; assay type: physicochemical
[24] = Solubility in simulated intestinal fluid; assay type: physicochemical
[25] = Protein binding in rat plasma by ultrafiltration method; conditions: read-out: PPB (converted)
[26] = species: Homo sapiens; test: Protein binding in human plasma by ultrafiltration method; conditions: read-out: PPB (converted)
[27] = biological target: RAF proto-oncogene serine/threonine-protein kinase (Homo sapiens) (UniProt P04049); test: Inhibition of c-Raf at 1.5 uM; values are per cent of control
RAF proto-oncogene serine/threonine-protein kinase (Homo sapiens), sequence (P04049 whole entry): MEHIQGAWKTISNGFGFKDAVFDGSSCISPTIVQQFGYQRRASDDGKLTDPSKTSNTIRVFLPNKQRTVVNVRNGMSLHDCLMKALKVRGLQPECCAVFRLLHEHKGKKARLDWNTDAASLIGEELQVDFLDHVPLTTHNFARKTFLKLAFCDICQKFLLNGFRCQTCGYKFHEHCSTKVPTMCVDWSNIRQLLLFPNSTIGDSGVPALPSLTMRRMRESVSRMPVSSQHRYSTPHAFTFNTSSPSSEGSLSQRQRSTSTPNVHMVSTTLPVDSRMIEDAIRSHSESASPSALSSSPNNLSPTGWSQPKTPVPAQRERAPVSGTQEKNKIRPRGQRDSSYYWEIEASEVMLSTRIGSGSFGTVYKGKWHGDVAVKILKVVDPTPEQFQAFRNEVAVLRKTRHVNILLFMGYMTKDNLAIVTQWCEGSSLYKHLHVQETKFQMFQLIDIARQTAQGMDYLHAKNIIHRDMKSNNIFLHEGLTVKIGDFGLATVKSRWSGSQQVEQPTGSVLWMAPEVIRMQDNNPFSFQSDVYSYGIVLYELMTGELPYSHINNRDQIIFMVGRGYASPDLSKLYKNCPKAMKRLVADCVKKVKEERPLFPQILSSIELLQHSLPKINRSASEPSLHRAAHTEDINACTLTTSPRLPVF

[28] = tested on: Rattus norvegicus; test: Inhibition of LPS-induced TNFalpha production in po dosed Lewis rat administered 60 mins prior to LPS challenge measured after 90 mins by ELISA
[29] = tested on: Rattus norvegicus; test: Inhibition of LPS-induced TNFalpha production in Lewis rat at 0.1 mg/kg, po administered 60 mins prior to LPS challenge measured after 90 mins by ELISA
[30] = tested on: Rattus norvegicus; test: Inhibition of LPS-induced TNFalpha production in Lewis rat at 0.3 mg/kg, po administered 60 mins prior to LPS challenge measured after 90 mins by ELISA
[31] = tested on: Rattus norvegicus; test: Inhibition of LPS-induced TNFalpha production in Lewis rat at 0.01 mg/kg, po administered 60 mins prior to LPS challenge measured after 90 mins by ELISA
[32] = tested on: Rattus norvegicus; test: Inhibition of LPS-induced TNFalpha production in Lewis rat at 0.03 mg/kg, po administered 60 mins prior to LPS challenge measured after 90 mins by ELISA

Cn1c(=O)cc(Nc2cc(C(=O)NC3CC3)ccc2Cl)c2cnn(-c3ccc(F)cc3)c21 gave a clearance [1] of 4.33 mL/min/kg, an IC50 [2] of 0.0015 µM and an IC50 [3] of 0.0011 µM. The IC50 [4] was 0.0025 µM, the IC50 [5] was 0.004 µM and the IC50 [6] was over 10 µM. It also gave an IC50 [7] of over 10 µM, an IC50 [8] of over 10 µM and an IC50 [9] of over 10 µM. The IC50 [10] was over 10 µM, the IC50 [11] was over 30 µM and the IC50 [12] was over 30 µM. For the same compound, the IC50 [13] was over 21 µM, the IC50 [14] was over 21 µM and the IC50 [15] was over 21 µM. For the same compound, the Vd [16] was 0.97 L/kg, the half-life [17] was 5.8 h and the AUC(0-inf) [18] was 6550 ng·h/mL. For the same compound, the bioavailability [19] was 84%, the Cp [20] was 3.2 ng/mL and the Kp [21] was 0.04. For the same compound, the solubility [22] was 31.2 µg/mL (≈ 69 µM), the solubility [23] was 26.6 µg/mL (≈ 58.9 µM) and the solubility [24] was 38.8 µg/mL (≈ 85.9 µM). For the same compound, the fraction unbound [25] was 0.03, the fraction unbound [26] was 0.06 and the residual activity [27] was 40%. It also gave an ED50 [28] of 0.1 mg/kg, an inhibition in vivo at 0.1 mg/kg [29] of 50.1% and an inhibition in vivo at 0.3 mg/kg [30] of 97.4%. The inhibition in vivo at 0.01 mg/kg [31] was 21% and the inhibition in vivo at 0.03 mg/kg [32] was 5.6%.
